# Active and inactive are the calls of the source.
# What was measured:
# [1] = target: T1, 5-hydroxytryptamine receptor 2A (Homo sapiens, UniProt P28223); assay: Displacement of [3H]ketanserin from recombinant human 5-HT2A receptor after 60 mins by scintillation counting analysis
# In short: (§1)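 Cloned human 5-HT2A receptor stably expressed in CHO cells; displacement of [3H]-ketanserin.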
# [2] = target: T2, 5-hydroxytryptamine receptor 6 (Homo sapiens, UniProt P50406); assay: Displacement of [3H]LSD from human recombinant 5-HT6 receptor after 120 mins by scintillation counting analysis
# T2 sequence (P50406 whole entry): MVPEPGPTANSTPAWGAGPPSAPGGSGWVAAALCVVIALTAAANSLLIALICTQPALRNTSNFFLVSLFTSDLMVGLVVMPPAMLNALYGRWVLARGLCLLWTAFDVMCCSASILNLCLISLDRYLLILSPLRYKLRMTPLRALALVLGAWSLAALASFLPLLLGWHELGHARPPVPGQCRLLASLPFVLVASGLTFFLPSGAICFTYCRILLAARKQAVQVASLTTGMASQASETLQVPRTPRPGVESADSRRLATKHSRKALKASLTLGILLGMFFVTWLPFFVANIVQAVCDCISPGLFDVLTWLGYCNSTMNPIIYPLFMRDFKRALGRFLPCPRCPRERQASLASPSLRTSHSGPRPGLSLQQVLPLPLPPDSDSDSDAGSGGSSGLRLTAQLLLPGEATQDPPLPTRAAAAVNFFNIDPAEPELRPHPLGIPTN
# In short: (§2)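 Cloned human 5-HT6 receptor stably expressed in HEK-293 cells; displacement of [3H]-LSD.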
# [3] = target: T3, 5-hydroxytryptamine receptor 1A (Homo sapiens, UniProt P08908); assay: Displacement of [3H]8-OH-DPAT from recombinant human 5-HT1A receptor after 60 mins by scintillation counting analysis
# T3 sequence (P08908 whole entry): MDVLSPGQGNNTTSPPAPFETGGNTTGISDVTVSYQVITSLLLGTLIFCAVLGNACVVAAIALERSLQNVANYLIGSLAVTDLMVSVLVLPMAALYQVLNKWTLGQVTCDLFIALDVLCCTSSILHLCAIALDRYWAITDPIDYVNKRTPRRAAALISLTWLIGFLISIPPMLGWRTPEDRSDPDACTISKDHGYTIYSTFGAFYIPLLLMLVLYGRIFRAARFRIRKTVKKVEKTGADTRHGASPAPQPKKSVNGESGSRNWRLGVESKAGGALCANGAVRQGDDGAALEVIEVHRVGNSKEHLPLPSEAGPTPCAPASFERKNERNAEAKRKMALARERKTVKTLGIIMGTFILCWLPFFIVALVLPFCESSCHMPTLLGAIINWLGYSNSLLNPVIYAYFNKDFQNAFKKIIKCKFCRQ
# In short: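 Radioligand displacement at cloned human 5-HT1A receptor stably expressed in HEK-293 cells, with [3H]-8-OH-DPAT as the radioligand.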
# [4] = target: T1, 5-hydroxytryptamine receptor 2A; assay: Displacement of [3H]-ketanserin from recombinant human 5HT2A receptor expressed in CHOK1 cells measured after 1 hr by microbeta counting method; format: cell-based
# In short: (§3)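 Radioligand displacement on cloned human receptors stably expressed in HEK-293 cells, except 5-HT2A, which was expressed in CHO cells. Radioligands: [3H]-LSD for 5-HT6, [3H]-5-CT for 5-HT7, [3H]-ketanserin for 5-HT2A, [3H]-raclopride for D2.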
# [5] = target: D(2) dopamine receptor (Homo sapiens, UniProt P14416); assay: Displacement of [3H]-raclopride from recombinant human D2LR receptor expressed in HEK293 cells measured after 1 hr by microbeta counting method; format: cell-based; in short: as §3
# Chain of D(2) dopamine receptor (P14416 whole entry): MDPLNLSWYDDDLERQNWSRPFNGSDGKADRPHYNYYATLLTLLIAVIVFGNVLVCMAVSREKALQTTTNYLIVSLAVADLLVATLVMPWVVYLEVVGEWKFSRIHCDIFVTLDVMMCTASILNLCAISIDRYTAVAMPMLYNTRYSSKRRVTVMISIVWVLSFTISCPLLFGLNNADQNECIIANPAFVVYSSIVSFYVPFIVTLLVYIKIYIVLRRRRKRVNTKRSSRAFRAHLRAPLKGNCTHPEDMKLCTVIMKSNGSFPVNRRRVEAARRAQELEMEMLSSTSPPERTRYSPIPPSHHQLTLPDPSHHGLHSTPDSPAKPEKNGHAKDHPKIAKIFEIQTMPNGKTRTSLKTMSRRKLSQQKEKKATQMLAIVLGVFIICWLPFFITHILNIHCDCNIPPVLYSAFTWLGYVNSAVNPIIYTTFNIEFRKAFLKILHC
# [6] = target: T2, 5-hydroxytryptamine receptor 6; assay: Displacement of [3H]-LSD from recombinant human 5HT6 receptor expressed in HEK293 cells measured after 1 hr by microbeta counting method; format: cell-based; in short: as §3
# [7] = target: 5-hydroxytryptamine receptor 5A (Homo sapiens, UniProt P47898); assay: Displacement of [3H]LSD from human recombinant 5-HT5A receptor expressed in cell membrane after 1.5 hrs by scintillation counting analysis; format: cell membranes
# Chain of 5-hydroxytryptamine receptor 5A (P47898 whole entry): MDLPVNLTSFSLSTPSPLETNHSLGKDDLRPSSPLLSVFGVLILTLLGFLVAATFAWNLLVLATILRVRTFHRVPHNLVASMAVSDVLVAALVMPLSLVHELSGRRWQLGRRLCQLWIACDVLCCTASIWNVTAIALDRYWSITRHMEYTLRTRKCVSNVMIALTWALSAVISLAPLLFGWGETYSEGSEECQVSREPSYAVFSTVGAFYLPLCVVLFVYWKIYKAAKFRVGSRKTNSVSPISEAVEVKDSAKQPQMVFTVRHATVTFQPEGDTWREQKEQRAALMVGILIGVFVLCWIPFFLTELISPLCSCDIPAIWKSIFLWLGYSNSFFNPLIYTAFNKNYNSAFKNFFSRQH
# [8] = target: T1, 5-hydroxytryptamine receptor 2A; assay: Displacement of [3H]ketanserin from recombinant human 5-HT2A receptor expressed in cell membrane after 1.5 hrs by scintillation counting analysis; format: cell membranes; in short: as §1
# [9] = target: T2, 5-hydroxytryptamine receptor 6; assay: Displacement of [3H]LSD from human recombinant 5-HT6 receptor expressed in cell membrane after 1.5 hrs by scintillation counting analysis; format: cell membranes; in short: as §2
# [10] = system: Mus musculus; assay: Reversal of MK-801-induced cognitive impairment in mouse assessed increase in novel object recognition at 1 mg/kg treated for 60 mins followed by MK-801 addition 30 mins prior to testing by novel object recognition test; format: functional, organism-based
# In short: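 Mice adapted to an open field for 10 min. Next day: MK-801 0.3 mg kg-1 i.p. given 30 min before training, with the test compound given 60 min before MK-801. Training (T1) used two identical objects; in the retention trial 1 h later one object was replaced by a novel one. Exploration of each object was scored over 5 min. Means ± SEM.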
# [11] = system: Mus musculus; assay: Anxiolytic-like activity in albino Swiss mouse assessed as reduction in stress-induced hyperthermia by measuring reduction in body temperature at 15 mg/kg administered 60 mins prior to testing measured for 15 mins; format: functional, organism-based
# In short: (§4)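 Albino Swiss mice housed singly 24 h before test, dosed 1, 5 or 15 mg kg-1 60 min before test. Rectal temperature read to 0.1 °C at t = 0 (T1) and +15 min (T2) after transfer to a new cage. SIH taken as T2 − T1; T1 compared with vehicle for basal temperature effect. Groups of 8–10; one-way ANOVA with Dunnett's test.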
# [12] = target: Cytochrome P450 2D6 (Homo sapiens, UniProt P10635); assay: Inhibition of CYP2D6 (unknown origin) using beetle D-luciferin as substrate by CYP450-Glo assay; format: ADME
# Chain of Cytochrome P450 2D6 (P10635 whole entry): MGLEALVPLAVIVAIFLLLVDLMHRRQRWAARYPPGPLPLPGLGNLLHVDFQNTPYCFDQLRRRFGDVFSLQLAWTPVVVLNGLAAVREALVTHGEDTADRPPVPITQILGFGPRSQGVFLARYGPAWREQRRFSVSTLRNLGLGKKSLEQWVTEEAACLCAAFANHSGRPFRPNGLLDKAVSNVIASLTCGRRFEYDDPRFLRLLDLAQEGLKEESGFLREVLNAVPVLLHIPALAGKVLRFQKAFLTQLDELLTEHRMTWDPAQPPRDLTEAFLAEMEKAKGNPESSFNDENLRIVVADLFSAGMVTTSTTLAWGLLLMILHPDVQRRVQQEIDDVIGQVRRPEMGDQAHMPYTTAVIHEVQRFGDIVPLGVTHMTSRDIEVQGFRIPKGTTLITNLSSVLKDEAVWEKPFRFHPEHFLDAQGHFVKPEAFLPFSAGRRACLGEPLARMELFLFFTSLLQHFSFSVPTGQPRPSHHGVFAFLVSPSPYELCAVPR
# [13] = Drug metabolism in mouse liver microsomes measured after 120 mins in presence of NADPH generating system by UPLC analysis; format: ADME, Microsome; settings: read-out: Drug metabolism
# In short: (§5)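 Incubation with human, rat or mouse liver microsomes for 120 min at 37 °C with an NADPH regeneration system. Reaction mixtures analysed by UPLC for metabolites and % substrate metabolized.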
# [14] = Mutagenicity in Salmonella typhimurium TA100 assessed as revertant colonies at 10 uM by Ames test; format: toxicity; settings: salmonella enterica subsp. enterica serovar typhimurium
# In short: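 Ames microplate fluctuation assay with S. typhimurium TA100 in 384-well format, run in triplicate. Medium control baseline defined as mean revertants in growth medium + 1% DMSO plus one SD. Positive wells counted; a 2-fold increase over baseline flagged as a mutagen alert.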
# [15] = target: P-glycoprotein (ABCB1) (Homo sapiens, UniProt P08183); assay: Inhibition of recombinant human membrane bound Pgp assessed as basal ATP consumption at 100 uM after 40 mins by Pgp-Glo luminescence assay relative to control; design: scale not given: the % may be the effect or the level left; settings: read-out: Activity
# Chain of P-glycoprotein (ABCB1) (P08183 whole entry): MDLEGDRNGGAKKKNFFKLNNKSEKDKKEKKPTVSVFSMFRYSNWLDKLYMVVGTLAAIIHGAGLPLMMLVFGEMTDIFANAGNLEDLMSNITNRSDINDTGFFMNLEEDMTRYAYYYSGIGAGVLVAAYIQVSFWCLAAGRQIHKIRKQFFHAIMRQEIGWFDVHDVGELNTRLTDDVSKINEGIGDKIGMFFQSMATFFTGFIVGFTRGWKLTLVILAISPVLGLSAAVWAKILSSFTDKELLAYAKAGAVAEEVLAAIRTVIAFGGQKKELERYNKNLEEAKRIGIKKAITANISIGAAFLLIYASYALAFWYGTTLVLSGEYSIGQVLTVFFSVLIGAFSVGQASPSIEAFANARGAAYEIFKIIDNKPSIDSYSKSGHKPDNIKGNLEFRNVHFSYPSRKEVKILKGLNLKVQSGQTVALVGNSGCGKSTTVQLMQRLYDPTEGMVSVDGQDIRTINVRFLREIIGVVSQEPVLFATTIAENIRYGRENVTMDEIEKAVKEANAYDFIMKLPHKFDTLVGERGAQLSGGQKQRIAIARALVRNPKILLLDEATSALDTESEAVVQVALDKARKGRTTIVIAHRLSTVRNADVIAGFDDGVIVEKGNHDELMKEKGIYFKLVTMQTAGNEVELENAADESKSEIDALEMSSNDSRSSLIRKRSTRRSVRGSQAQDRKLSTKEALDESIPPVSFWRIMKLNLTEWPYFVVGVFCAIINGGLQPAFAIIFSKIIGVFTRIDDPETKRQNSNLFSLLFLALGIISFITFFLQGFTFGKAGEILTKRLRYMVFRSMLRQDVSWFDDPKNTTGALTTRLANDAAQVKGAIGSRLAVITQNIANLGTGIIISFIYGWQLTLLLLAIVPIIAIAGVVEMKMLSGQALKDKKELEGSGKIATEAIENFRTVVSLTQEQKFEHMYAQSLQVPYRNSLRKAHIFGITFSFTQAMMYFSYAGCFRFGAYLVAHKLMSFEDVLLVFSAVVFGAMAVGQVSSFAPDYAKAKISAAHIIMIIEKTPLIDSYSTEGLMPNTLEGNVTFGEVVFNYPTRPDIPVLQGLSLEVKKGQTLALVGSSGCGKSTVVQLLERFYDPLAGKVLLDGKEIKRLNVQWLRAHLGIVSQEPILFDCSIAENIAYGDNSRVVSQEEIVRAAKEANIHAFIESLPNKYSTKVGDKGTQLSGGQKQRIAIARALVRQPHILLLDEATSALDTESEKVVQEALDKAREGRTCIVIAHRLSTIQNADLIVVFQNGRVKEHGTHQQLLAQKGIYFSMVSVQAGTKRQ
# In short: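 Pgp-Glo luminescence assay measuring Pgp ATP consumption. Compounds incubated with Pgp membranes at 100 μM for 40 min at 37 °C in triplicate. Na3VO4 (100 μM) used as reference inhibitor and verapamil (200 μM) as stimulator; basal activity taken as the vanadate-versus-untreated signal difference.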
# [16] = Permeability of the compound by PAMPA; format: ADME; settings: read-out: permeability
# In short: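 Passive permeability measured on a pre-coated PAMPA plate system. Concentrations were quantified against calibration curves made by capillary electrophoresis with diode-array detection. The permeability coefficient Pe is reported in 10^-6 cm s^-1 as mean ± SD of triplicates.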
# [17] = species on record: Homo sapiens; assay: Selectivity ratio of Ki for displacement of [3H]-8-OH-DPAT from recombinant human 5HT1A receptor expressed in HEK293 cell membranes to Ki for displacement of [3H]-5-CT from recombinant human 5HT7b receptor expressed in HEK293 cell membranes
# [18] = Retention time of the compound in mouse liver microsomes in presence of NADPH generating system by UPLC analysis; format: ADME, Microsome; in short: as §5
# [19] = target: CYP2C9 (Homo sapiens, UniProt P11712); assay: Inhibition of CYP2C9 (unknown origin) assessed as residual activity at 25 uM using beetle D-luciferin as substrate by CYP450-Glo assay relative to control; format: ADME; settings: CYP2C9 enzyme (unknown origin), probe beetle D-luciferin, read-out: Activity
# Chain of CYP2C9 (P11712 whole entry, canonical isoform): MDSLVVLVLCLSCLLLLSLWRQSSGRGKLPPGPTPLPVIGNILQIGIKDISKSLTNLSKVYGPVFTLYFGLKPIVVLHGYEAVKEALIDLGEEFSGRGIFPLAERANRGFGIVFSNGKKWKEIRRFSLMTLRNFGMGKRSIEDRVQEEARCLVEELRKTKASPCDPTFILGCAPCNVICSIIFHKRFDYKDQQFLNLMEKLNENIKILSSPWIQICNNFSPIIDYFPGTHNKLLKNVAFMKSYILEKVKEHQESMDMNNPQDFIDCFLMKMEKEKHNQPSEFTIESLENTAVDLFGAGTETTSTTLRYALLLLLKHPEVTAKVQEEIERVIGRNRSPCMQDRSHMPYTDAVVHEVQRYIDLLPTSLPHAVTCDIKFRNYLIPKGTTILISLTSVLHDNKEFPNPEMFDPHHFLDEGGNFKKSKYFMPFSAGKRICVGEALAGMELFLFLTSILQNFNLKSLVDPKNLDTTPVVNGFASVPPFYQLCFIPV
# In short: (§6)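 Luminescent P450-Glo assays for CYP3A4, CYP2D6 and CYP2C9 run per the kit protocol. Triplicate wells, final concentrations 0.01–25 μM, same across all three isoforms. Activity given as % of control.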
# [20] = target: Cytochrome P450 3A4 (Homo sapiens, UniProt P08684); assay: Inhibition of CYP3A4 (unknown origin) using beetle D-luciferin as substrate by CYP450-Glo assay; format: ADME
# [21] = target: CYP3A4 (Homo sapiens, UniProt P08684); assay: Inhibition of CYP3A4 (unknown origin) assessed as residual activity at 10 uM using beetle D-luciferin as substrate by CYP450-Glo assay relative to control; format: ADME; settings: CYP3A4 enzyme (unknown origin), probe beetle D-luciferin, read-out: Activity; in short: as §6
# Chain of CYP3A4 (P08684 whole entry): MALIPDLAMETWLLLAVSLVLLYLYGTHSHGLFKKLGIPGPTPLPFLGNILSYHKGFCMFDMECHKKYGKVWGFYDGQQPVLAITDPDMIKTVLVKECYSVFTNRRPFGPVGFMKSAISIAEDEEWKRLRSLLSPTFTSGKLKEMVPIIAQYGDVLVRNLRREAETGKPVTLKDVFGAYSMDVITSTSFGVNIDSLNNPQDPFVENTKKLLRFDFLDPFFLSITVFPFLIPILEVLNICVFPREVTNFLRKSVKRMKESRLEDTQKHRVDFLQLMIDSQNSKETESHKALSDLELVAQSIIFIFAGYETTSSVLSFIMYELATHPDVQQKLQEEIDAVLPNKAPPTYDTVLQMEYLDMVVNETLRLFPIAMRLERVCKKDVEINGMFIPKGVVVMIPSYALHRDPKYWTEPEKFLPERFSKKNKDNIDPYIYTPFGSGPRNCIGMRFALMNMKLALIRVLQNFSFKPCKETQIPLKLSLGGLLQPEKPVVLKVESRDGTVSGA
# [22] = Drug metabolism in rat liver microsomes measured after 120 mins in presence of NADPH generating system by UPLC analysis; format: ADME, Microsome; settings: for metabolised at 2 h: liver microsomes, read-out: Drug metabolism; in short: as §5
# [23] = Hepatotoxicity against human HepG2 cells assessed as ATP level at 100 uM after 3 hrs by CellTiter-Glo luminescent cell viability assay relative to control; format: toxicity, cell-based; settings: read-out: Activity
# In short: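 HepG2 cells exposed 3 h at 1, 10 and 100 μM. […] Run in quadruplicate; result given as % of control.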
# [24] = Drug metabolism in human liver microsomes measured after 120 mins in presence of NADPH generating system by UPLC analysis; format: ADME, Microsome; settings: for Drug metabolism: microsomes, 2 h; in short: as §5
# [25] = Toxicity in albino Swiss mouse assessed as effect on body temperature at 1 to 15 mg/kg; format: organism-based; settings: in vivo; in short: as §4
# [26] = target: CYP2D6 (Homo sapiens, UniProt P10635); assay: Inhibition of CYP2D6 (unknown origin) assessed as residual activity at 10 uM using beetle D-luciferin as substrate by CYP450-Glo assay relative to control; format: ADME; settings: CYP2D6 enzyme (unknown origin), probe beetle D-luciferin, read-out: Activity; in short: as §6
# Chain of CYP2D6 (P10635 whole entry): as the sequence (P10635 whole entry) above
# [27] = system: HEK293; assay: Cytotoxicity against HEK293 cells assessed as reduction in cell viability at 1 uM after 72 hrs by MTS assay relative to control; settings: human, hek293, 72 h
# [28] = target: T3, 5-hydroxytryptamine receptor 1A; assay: Displacement of [3H]-8-OH-DPAT from recombinant human 5HT1A receptor expressed in HEK293 cells measured after 1 hr by microbeta counting method; format: cell-based
# In short: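 Cloned human 5-HT1A receptor stably expressed in HEK-293 cells; displacement of [3H]-8-OH-DPAT.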
# [29] = target: 5-hydroxytryptamine receptor 7 (Homo sapiens, UniProt P34969); assay: Displacement of [3H]-5-CT from recombinant human 5HT7b receptor expressed in HEK293 cells measured after 1 hr by microbeta counting method; format: cell-based; in short: as §3
# Chain of 5-hydroxytryptamine receptor 7 (P34969 whole entry): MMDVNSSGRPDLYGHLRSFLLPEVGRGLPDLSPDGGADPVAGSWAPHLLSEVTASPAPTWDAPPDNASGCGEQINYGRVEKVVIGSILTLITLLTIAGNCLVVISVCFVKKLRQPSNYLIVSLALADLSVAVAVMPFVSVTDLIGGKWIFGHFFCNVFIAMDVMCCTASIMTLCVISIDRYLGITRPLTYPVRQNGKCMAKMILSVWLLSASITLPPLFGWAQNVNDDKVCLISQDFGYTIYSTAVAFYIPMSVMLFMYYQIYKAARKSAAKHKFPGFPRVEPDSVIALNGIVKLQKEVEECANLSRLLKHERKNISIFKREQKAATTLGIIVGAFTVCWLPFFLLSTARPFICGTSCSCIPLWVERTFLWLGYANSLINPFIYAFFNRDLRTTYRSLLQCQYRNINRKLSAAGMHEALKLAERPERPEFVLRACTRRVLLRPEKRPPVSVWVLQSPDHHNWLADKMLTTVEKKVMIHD
# [30] = Retention time of the compound in rat liver microsomes in presence of NADPH generating system by UPLC analysis; format: ADME, Microsome
# In short: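 Incubated with rat liver microsomes plus an NADPH regeneration system for 120 min at 37 °C. Reaction mixtures were analysed by UPLC to detect metabolites and their retention times.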
# T1 sequence (P28223 whole entry): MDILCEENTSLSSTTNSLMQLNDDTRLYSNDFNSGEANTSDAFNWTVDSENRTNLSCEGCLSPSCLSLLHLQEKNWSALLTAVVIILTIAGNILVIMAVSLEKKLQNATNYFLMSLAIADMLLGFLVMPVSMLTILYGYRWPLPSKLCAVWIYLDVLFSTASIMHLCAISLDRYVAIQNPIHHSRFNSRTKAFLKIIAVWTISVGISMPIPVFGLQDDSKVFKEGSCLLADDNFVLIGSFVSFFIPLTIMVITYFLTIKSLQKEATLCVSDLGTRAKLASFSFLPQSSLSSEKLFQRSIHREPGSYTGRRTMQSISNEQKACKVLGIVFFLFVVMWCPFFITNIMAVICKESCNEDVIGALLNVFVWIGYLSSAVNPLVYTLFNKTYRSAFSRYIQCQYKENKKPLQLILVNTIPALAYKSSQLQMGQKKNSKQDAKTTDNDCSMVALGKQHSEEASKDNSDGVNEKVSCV
SMILES,Ki [4] [µM],Ki [5] [µM],Ki [6] [µM],metabolised at 2 h [13] [%],Activity [14],"activity at 40 min, 100 µM [15] [%]",activity at 25 µM [19] [%],activity at 10 µM [21] [%],activity at 10 µM [26] [%],Ki [28] [µM],Ki [29] [µM],further results
Cc1nn(C)c(C)c1-c1cccc(CCN(C)C)c1,,,,,,,,,,,,Ki [1]: > 1 µM; Ki [2]: > 1 µM; Ki [3]: 0.7 µM
CCn1cncc1-c1c[nH]c2ccc(I)cc12,> 10,4.85,1.67,,,,,,,,,
c1ccc(-c2ccccc2N2CCNCC2)cc1,,,,,,,,,,,,Ki [7]: 0.076 µM; Ki [8]: 1.19 µM; Ki [9]: 0.596 µM
CCn1cncc1-c1c[nH]c2ccc(C(N)=O)cc12,> 10,> 10,> 10,14,5.6,19.3,104,2.9,43.4,,,"Activity [10]: Active; Activity [11]: Active; IC50 [12]: 7.47 µM; Papp [16]: 2.78 ×10⁻⁶ cm/s; Ratio Ki [17]: 25; Retention_time [18]: 1.6 min; IC50 [20]: 0.31 µM; metabolised at 2 h [22]: 7%; viability at 3 h, 100 µM [23]: 102%; Drug metabolism [24]: Metabolite_Notdetected; Activity [25]: Non-Toxic"
N#CC(C#N)=NNc1cccc(Cl)c1 [CARBONYL CYANIDE M-CHLOROPHENYLHYDRAZONE],,,,,,,,,,,,Activity [27]: 40%
N#Cc1ccc(CNC(=O)CCCCCN2CCN(c3ccccc3-c3ccccc3)CC2)cc1,,,,,,,,,,,,Ki [7]: 0.178 µM; Ki [8]: 0.626 µM
Cn1cncc1-c1c[nH]c2ccc(C(N)=O)cc12,> 10,5.56,6.91,9,12.3,60,37.2,29.4,55,0.22,0.006,"IC50 [12]: 27.6 µM; Ratio Ki [17]: 37; IC50 [20]: 3.53 µM; Drug metabolism ([22]; microsomes, 2 h): Metabolite_Notdetected; Drug metabolism [24]: Metabolite_Notdetected"
NCCc1c[nH]c2ccc(C(N)=O)cc12,,,,2,4,26.3,78.7,95.7,108,,,"Retention_time [30]: 1.62 min; Papp [16]: 3.54 ×10⁻⁶ cm/s; metabolised at 2 h [22]: 20%; metabolised at 2 h ([24]; liver microsomes, read-out: Drug metabolism): 26%"
CCn1cncc1-c1c[nH]c2ccc(C(=O)OC)cc12,> 10,> 10,6.06,,,,,,,> 10,0.161,
CCn1cncc1-c1c[nH]c2ccc(S(N)(=O)=O)cc12,> 10,> 10,7.27,,,,,,,> 10,6.42,

# Reference: ChEMBL document CHEMBL4368858, “Search for a 5-CT alternative. In vitro and in vivo evaluation of novel pharmacological tools: 3-(1-alkyl-1H-imidazol-5-yl)-1H-indole-5-carboxamides, low-basicity 5-HT7 receptor agonists” (Medchemcomm, 2018)
